Measurements taken from ChEMBL document CHEMBL4270616, “Asymmetrical meta-methoxylated diarylpentanoids: Rational design, synthesis and anti-cancer evaluation in-vitro” (Eur J Med Chem, 2018).

Key:
SW-620 [1] = experiment: Induction of apoptosis in human SW620 cells assessed as early apoptotic cells at 10 uM after 48 hrs by Annexin V-FITC/propidium iodide staining based flow cytometry (reference value: 2.75%); type: functional
SW-620 [2] = experiment: Anticlonogenic activity against human SW620 cells assessed as colony formation at 0.3125 uM after 10 days by crystal violet staining based imaging analysis (reference value: 100%); type: functional
In short: (§1)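 SW620 cells seeded at 1000 cells/well in DMEM, left overnight at 37°C, 5% CO2, then exposed to compound for ten days with drug-containing medium renewed every three days. Cells were PBS-washed, fixed in 4% paraformaldehyde for 15 min, stained with 0.5% (w/v) crystal violet for 10 min, air-dried, photographed, and colonies quantified by image analysis.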

SW-620 [3] = experiment: Induction of apoptosis in human SW620 cells assessed as live cells at 10 uM after 72 hrs by Annexin V-FITC/propidium iodide staining based flow cytometry (reference value: 97.34%); type: functional
SW-620 [4] = experiment: Anticlonogenic activity against human SW620 cells assessed as colony formation at 1.25 uM after 10 days by crystal violet staining based imaging analysis (reference value: 100%); type: functional; in short: as §1
SW-620 [5] = experiment: Cell cycle arrest in human SW620 cells assessed as accumulation at G2/M phase at 2.5 uM after 24 hrs by propidium iodide staining based flow cytometry (reference value: 19%); type: functional
SW-620 [6] = experiment: Induction of apoptosis in human SW620 cells assessed as necrotic cells at 10 uM after 72 hrs by Annexin V-FITC/propidium iodide staining based flow cytometry (reference value: 0.27%); type: functional
HT-1080 = experiment: Cytotoxicity against human HT1080 cells after 72 hrs by MTT assay; type: functional, cell-based; settings: HT-1080, 72 h
In short: (§2)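 Tumour lines kept in DMEM with 10% FBS and 1% penicillin/streptomycin at 37°C, 5% CO2. Seeded at 1500-5000 cells/well by doubling time and size, 24 h, then compound in DMSO-containing medium (final DMSO 0.1%) for 72 h. MTT (5 mg/mL) 4 h at 37°C, DMSO solubilisation, absorbance at 570 nm.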

[7] = Cytotoxicity against human EJ28 cells after 72 hrs by MTT assay; type: functional, cell-based; settings: EJ-28, 72 h; in short: as §2
SW-620 [8] = experiment: Induction of apoptosis in human SW620 cells assessed as live cells at 2.5 uM after 48 hrs by Annexin V-FITC/propidium iodide staining based flow cytometry (reference value: 96.26%); type: functional
SW-620 [9] = experiment: Induction of apoptosis in human SW620 cells assessed as live cells at 5 uM after 48 hrs by Annexin V-FITC/propidium iodide staining based flow cytometry (reference value: 96.26%); type: functional

Row | SMILES | Activity (SW-620 [1]) | Activity (SW-620 [2]) | Activity (SW-620 [3]) | Activity (SW-620 [4]) | Activity (SW-620 [5]) | Activity (SW-620 [6]) | IC50 (HT-1080) | IC50 [7] | Activity (SW-620 [8]) | Activity (SW-620 [9])
1 | COc1ccc(/C=C2\CCC/C(=C\c3cc(OC)c(OC)c(OC)c3)C2=O)cc1OC | 0.37% | 93.6% | 2.37% | 0.5% | 50% | 0.24% | 1100 nM | 1700 nM | 79.03% | 26.23%
2 | COc1ccc(/C=C2\CCC/C(=C\c3cccc(O)c3)C2=O)cc1OC | 9.84% | 97.9% | 2.19% | 0.8% | 49% | 0.22% | 1700 nM | 1800 nM | 91.27% | 36.63%
